Source: ChEMBL document CHEMBL1135120, “Novel lipoic acid analogues that inhibit nitric oxide synthase” (Bioorg Med Chem Lett, 2002)

How the values were obtained:
Mus musculus [1] = species: Mus musculus; experiment: Ability for prevention of GSH depletion was measured in mouse; assay type: functional
Outline: (§1)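 Glutamate-challenged HT22 cells; total intracellular GSH measured by enzymatic glutathione assay, i.e. formation of 5-thio-2-nitrobenzoic acid from GSH oxidation by 5,5'-dithiobis(2-nitrobenzoic acid).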

Nitric oxide synthase 1 [2] = target: T1, Nitric oxide synthase 1 (Homo sapiens, UniProt P29475); experiment: In vitro inhibition concentration was evaluated on the effect of conversion by Nitric Oxide synthase of [3H]L-arginine into [3H]L-citrulline; Not active up to 100 uM
HT22 (Mus musculus) [3] = experiment: Neuroprotective effect was measured by its ability to protect mouse hippocampal neuronal HT-22 cell lines from oxidative stress caused by glutamate
Mus musculus [4] = species: Mus musculus; experiment: Ability for prevention of GSH depletion was measured in mouse; Not active up to 100 uM; assay type: functional; outline: as §1
HT22 (Mus musculus) [5] = experiment: Neuroprotective effect was measured by its ability to protect mouse hippocampal neuronal HT-22 cell lines from oxidative stress caused by glutamate; Not active up to 100 uM
Nitric oxide synthase 1 [6] = target: T1, Nitric oxide synthase 1; experiment: In vitro inhibition concentration was evaluated on the effect of conversion by Nitric oxide synthase of [3H]L-arginine into [3H]L-citrulline
Nitric oxide synthase 1 [7] = target: T1, Nitric oxide synthase 1; experiment: In vitro inhibition concentration was evaluated on the effect of conversion by Nitric Oxide synthase of [3H]L-arginine into [3H]L-citrulline

T1 sequence (P29475 whole entry): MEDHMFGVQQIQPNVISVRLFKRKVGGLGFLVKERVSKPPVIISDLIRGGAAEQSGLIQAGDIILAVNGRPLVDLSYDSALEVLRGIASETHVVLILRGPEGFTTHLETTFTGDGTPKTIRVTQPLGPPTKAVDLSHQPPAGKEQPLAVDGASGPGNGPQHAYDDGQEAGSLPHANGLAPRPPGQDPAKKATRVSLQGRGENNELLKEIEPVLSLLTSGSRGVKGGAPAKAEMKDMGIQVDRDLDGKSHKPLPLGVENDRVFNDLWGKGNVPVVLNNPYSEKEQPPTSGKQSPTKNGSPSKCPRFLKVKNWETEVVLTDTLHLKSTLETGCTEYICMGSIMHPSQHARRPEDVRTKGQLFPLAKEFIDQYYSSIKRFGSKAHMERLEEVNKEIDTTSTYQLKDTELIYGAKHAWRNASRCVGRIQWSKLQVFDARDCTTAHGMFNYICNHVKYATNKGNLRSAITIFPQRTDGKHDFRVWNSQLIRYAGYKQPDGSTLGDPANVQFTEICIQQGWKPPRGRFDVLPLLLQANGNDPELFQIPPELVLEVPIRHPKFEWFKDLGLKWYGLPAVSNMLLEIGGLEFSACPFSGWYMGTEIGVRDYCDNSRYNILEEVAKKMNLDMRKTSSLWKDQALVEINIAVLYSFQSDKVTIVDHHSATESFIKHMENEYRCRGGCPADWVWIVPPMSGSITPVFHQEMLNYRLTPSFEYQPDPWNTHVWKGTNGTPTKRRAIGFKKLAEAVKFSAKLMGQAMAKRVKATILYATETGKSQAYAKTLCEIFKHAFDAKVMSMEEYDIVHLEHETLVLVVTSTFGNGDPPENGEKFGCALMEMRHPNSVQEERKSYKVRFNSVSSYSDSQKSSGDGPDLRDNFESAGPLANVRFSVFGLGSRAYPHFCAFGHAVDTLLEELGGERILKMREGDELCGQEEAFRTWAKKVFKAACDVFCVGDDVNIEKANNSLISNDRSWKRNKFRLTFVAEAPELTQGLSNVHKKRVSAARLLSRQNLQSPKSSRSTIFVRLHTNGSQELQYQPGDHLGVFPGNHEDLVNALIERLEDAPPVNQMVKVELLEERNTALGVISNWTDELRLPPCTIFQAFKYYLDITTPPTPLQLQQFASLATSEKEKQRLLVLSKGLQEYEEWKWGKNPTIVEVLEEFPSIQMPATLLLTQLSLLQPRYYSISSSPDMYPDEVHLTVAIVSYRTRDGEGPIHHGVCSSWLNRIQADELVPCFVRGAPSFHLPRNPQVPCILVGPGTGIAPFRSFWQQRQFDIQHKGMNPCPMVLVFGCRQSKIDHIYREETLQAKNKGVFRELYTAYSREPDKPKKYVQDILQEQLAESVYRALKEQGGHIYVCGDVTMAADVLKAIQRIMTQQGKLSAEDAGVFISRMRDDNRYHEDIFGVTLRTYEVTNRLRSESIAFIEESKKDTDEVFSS

EC50 (Mus musculus [1]) [µM]	IC50 (Nitric oxide synthase 1 [2])	EC50 (HT22 (Mus musculus) [3]) [µM]	EC50 (Mus musculus [4])	EC50 (HT22 (Mus musculus) [5])	IC50 (Nitric oxide synthase 1 [6]) [µM]	IC50 (Nitric oxide synthase 1 [7]) [µM]	Structure (SMILES)
122	Not Active	19.6	–	–	–	–	O=C(O)CCCCC1CCSS1 (stereo not drawn) [LIPOIC ACID, ALPHA]
–	–	–	Not Active	Not Active	4	–	N=C(Nc1ccccc1)c1cccs1
46.9	–	11.1	–	–	–	3.5	N=C(Nc1ccc(NC(=O)CCCCC2CCSS2)cc1)c1cccs1 (stereo unspecified)
37.1	–	11.7	–	–	–	1.04	N=C(Nc1ccc(CCNC(=O)CCCCC2CCSS2)cc1)c1cccs1 (stereo unspecified)
11.9	–	9.6	–	–	–	4.4	NC(=Nc1ccc(NC(=O)CC2CCSS2)cc1)c1cccs1 (stereo unspecified)
12.3	–	1.8	–	–	–	1.15	N=C(Nc1ccc(CCNC(=O)CC2CCSS2)cc1)c1cccs1 (stereo unspecified)
64.8	–	6.3	–	–	–	2.3	NC(=Nc1ccc(CNC(=O)CCCCC2CCSS2)cc1)c1cccs1 (stereo unspecified)
